The results in this text go back to ChEMBL document CHEMBL1125769 (J Med Chem, 1991).

“And” between values parts separate entries of the source, which are not always exact repeats. Equal entries are not always repeated. Square brackets hold non-standard residues; d marks the D form. Peptide text beside a SMILES is read from it. NMeA = CN[C@@H](C)C(=O)O; Ac5c = NC1(C(=O)O)CCCC1; Aib = CC(C)(N)C(=O)O; Sar = CNCC(=O)O

In assay [1] the test system is Rattus norvegicus. Nature of the assay: in vivo antagonist activity (ANG II like) is expressed by blood pressure increase (mHg) produced by […] iv injection of compound in rats. Format: functional. The method in brief:
(§1)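 Rat blood pressure assay after Regoli et al.; residual ANG II-like activity read as mmHg rise in blood pressure following a one microgram intravenous bolus of compound; n = 5.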

The species named for assay [2] is Rattus norvegicus. In words: In vitro antagonist activity expressed as pA2 was measured in rat uterus.
The target in assay [3] is T1, Angiotensin II receptor (Rattus norvegicus) (UniProt P29089+P25095+P35351). In words: In vivo agonist activity expressed as percent activity relative to angiotensin II in rat blood pressure assay. Format: functional, organism-based. The method in brief:
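Rat blood pressure (pressor) assay in vivo, after Regoli et al.; ANG II-like activity given as percent activity relative to ANG II; n = 5.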

Assay [4] has as its target T1, Angiotensin II receptor (Rattus norvegicus). In words: In vitro agonist activity relative to angiotensin II measured in rabbit aorta strip assay. Format: functional, tissue-based.
Assay [5] relates to Rattus norvegicus. In words: In vivo antagonist activity (ANG II like) expressed as blood pressure increase […] produced by […] iv injection of compound in rats. Format: functional. The gist of the method:
as §1

The species named for the next assay is Oryctolagus cuniculus. Nature of the assay: In vitro agonist activity expressed as percent activity relative to ANG II was measured in rabbit aorta strip assay. Format: functional.
Another assay has as its target T2, Angiotensin II receptor (Rattus norvegicus, UniProt P29089+P25095+P35351).
T2 sequence (P29089 whole entry): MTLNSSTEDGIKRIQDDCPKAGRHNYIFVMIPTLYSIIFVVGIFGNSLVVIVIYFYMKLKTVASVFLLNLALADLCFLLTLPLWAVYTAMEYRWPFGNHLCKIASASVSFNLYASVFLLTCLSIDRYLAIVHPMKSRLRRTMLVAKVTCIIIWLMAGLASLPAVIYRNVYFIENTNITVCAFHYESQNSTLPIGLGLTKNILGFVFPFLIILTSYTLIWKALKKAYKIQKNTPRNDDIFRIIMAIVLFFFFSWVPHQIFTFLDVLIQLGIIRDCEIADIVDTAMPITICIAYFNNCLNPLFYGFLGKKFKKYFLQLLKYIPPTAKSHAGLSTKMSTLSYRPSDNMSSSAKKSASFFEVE
T2 sequence (P25095 whole entry): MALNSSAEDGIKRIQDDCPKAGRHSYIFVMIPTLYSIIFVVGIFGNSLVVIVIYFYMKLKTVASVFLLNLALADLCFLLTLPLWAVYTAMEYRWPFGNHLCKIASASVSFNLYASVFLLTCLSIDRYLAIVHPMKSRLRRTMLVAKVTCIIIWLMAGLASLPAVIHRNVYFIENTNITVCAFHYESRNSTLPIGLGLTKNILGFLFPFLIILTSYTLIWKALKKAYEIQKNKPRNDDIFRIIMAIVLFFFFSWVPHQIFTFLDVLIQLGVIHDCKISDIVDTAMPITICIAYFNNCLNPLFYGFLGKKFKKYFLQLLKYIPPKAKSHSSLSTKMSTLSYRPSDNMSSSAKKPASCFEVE
T2 sequence (P35351 whole entry): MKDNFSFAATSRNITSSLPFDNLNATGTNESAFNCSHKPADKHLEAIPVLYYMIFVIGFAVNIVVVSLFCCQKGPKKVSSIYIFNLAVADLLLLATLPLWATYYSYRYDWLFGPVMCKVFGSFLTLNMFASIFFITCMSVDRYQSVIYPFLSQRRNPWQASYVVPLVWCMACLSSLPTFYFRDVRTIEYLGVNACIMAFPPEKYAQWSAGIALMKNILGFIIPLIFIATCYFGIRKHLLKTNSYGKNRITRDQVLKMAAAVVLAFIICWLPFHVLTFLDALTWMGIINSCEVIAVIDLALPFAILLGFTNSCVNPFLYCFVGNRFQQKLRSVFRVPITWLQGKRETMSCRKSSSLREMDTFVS
Nature of the assay: In vitro antagonist activity (ANG II like) expressed as percent activity relative to ANG II in rabbit aorta strip assay. Format: functional, tissue-based.

Assay [6] deals with T1, Angiotensin II receptor (Rattus norvegicus). In words: In vivo antagonist activity (ANG II like) expressed by blood pressure increase (mHg) produced by […] iv injection of compound in rats. Format: functional, organism-based. The method in brief:
as §1

Usually pA2 stands for a measure of antagonist potency on a negative log scale. Read a high pA2 as higher antagonist potency. For `CC[C@H](C)[C@H](NC(=O)[C@@H]1CSCN1C(=O)[C@H](Cc1c[nH]cn1)NC(=O)[C@@H](NC(=O)[C@H](Cc1ccc(O)cc1)NC(=O)[C@@H](NC(=O)[C@H](CCCN=C(N)N)NC(=O)CNC)C(C)C)[C@@H](C)CC)C(=O)O`, in the assay on Rattus norvegicus [1], the ID50 amounted to 12.5 ng min-1 rat-1. Besides, the pA2 in the assay filed under Rattus norvegicus [2] stood at 7.2.
For the molecule `CC[C@H](C)[C@H](NC(=O)[C@H](Cc1ccc(O)cc1)NC(=O)[C@@H](NC(=O)[C@H](CCCN=C(N)N)NC(=O)CNC)C(C)C)C(=O)N[C@@H](Cc1c[nH]cn1)C(=O)N1CCC[C@H]1C(=O)N[C@@H](C)C(=O)O`, the Activity was 15.1% and 10% in assay [3]; 0.5% in assay [4]; 0% in the assay filed under Oryctolagus cuniculus. The ID50 in the assay on Rattus norvegicus [5] is 7.92 ng min-1 rat-1 and 15 ng min-1 rat-1.
Take `CC[C@H](C)[C@H](NC(=O)[C@H](Cc1ccc(O)cc1)NC(=O)[C@@H](NC(=O)[C@H](CCCN=C(N)N)NC(=O)CNC)C(C)C)C(=O)N[C@@H](Cc1c[nH]cn1)C(=O)N1CCC[C@H]1C(=O)N[C@@H](Cc1ccccc1)C(=O)O`: the figures for the Activity in assay [3] and in assay [4] were 125% and 180%, respectively.
For `CNCC(=O)N[C@@H](CCCN=C(N)N)C(=O)N[C@H](C(=O)N[C@@H](Cc1ccc(O)cc1)C(=O)N1CSC(C)(C)[C@@H]1C(=O)N[C@@H](Cc1c[nH]cn1)C(=O)N1CCC[C@H]1C(=O)N[C@@H](Cc1ccccc1)C(=O)O)C(C)C`, the values for the Activity in assay [3] and in assay [4] were 100% and 250%, respectively.
`CC[C@H](C)[C@H](NC(=O)[C@H](Cc1ccc(O)cc1)NC(=O)[C@H](C)NC(=O)[C@H](CCCN=C(N)N)NC(=O)[C@@H](N)CC(=O)O)C(=O)N[C@@H](Cc1c[nH]cn1)C(=O)N1CCC[C@H]1C(=O)N[C@@H](Cc1ccccc1)C(=O)O` (H-DRAYIHPF-OH) showed an Activity in assay [3] of 80.5%.
`CC[C@H](C)[C@H](NC(=O)[C@H](Cc1ccc(O)cc1)NC(=O)[C@@H]1CCCN1C(=O)[C@H](CCCN=C(N)N)NC(=O)[C@@H](N)CC(=O)O)C(=O)N[C@@H](Cc1c[nH]cn1)C(=O)N1CCC[C@H]1C(=O)N[C@@H](Cc1ccccc1)C(=O)O` (H-DRPYIHPF-OH): the Activity in assay [3] is 53%.
The same measure, in the same setting: the result for `CC[C@H](C)[C@H](NC(=O)[C@H](Cc1ccc(O)cc1)NC(=O)C1(NC(=O)[C@H](CCCN=C(N)N)NC(=O)[C@@H](N)CC(=O)O)CCCC1)C(=O)N[C@@H](Cc1c[nH]cn1)C(=O)N1CCC[C@H]1C(=O)N[C@@H](Cc1ccccc1)C(=O)O` (H-DR[Ac5c]YIHPF-OH) reads 2%; that for `CC(C)[C@H](NC(=O)[C@H](Cc1ccc(O)cc1)NC(=O)C1(NC(=O)[C@H](CCCN=C(N)N)NC(=O)[C@@H](N)CC(=O)O)CCCC1)C(=O)N[C@@H](Cc1c[nH]cn1)C(=O)NC1(C(=O)N[C@@H](Cc2ccccc2)C(=O)O)CCCC1` (H-DR[Ac5c]YVH[Ac5c]F-OH), 1.5%; that for `CC(C)[C@H](NC(=O)[C@H](Cc1ccc(O)cc1)NC(=O)C1(NC(=O)[C@H](CCCN=C(N)N)NC(=O)[C@@H](N)CC(=O)O)CCCC1)C(=O)N[C@@H](Cc1c[nH]cn1)C(=O)NC(C)(C)C(=O)N[C@@H](Cc1ccccc1)C(=O)O` (H-DR[Ac5c]YVH[Aib]F-OH), 1%.
The same measure, in the same setting: the result for `CC(C)[C@H](NC(=O)[C@H](Cc1ccc(O)cc1)NC(=O)C1(NC(=O)[C@H](CCCN=C(N)N)NC(=O)[C@@H](N)CC(=O)O)CCCC1)C(=O)N[C@@H](Cc1c[nH]cn1)C(=O)N(C)[C@@H](C)C(=O)N[C@@H](Cc1ccccc1)C(=O)O` (H-DR[Ac5c]YVH[NMeA]F-OH) reads 22%; that for `CC[C@H](C)[C@H](NC(=O)[C@H](Cc1ccc(O)cc1)NC(=O)C(C)(C)NC(=O)[C@H](CCCN=C(N)N)NC(=O)[C@@H](N)CC(=O)O)C(=O)N[C@@H](Cc1c[nH]cn1)C(=O)N1CCC[C@H]1C(=O)N[C@@H](Cc1ccccc1)C(=O)O` (H-DR[Aib]YIHPF-OH), 1%.
`CC[C@H](C)[C@H](NC(=O)[C@@H]1CCCN1C(=O)[C@H](Cc1c[nH]cn1)NC(=O)[C@@H](NC(=O)[C@H](Cc1ccc(O)cc1)NC(=O)[C@H](C)NC(=O)[C@H](CCCN=C(N)N)NC(=O)CNC)[C@@H](C)CC)C(=O)O` (H-[Sar]RAYIHPI-OH) came in with a pA2 on Angiotensin II receptor of 8.3. For the same molecule, the Activity amounted to 7.5% in assay [3] and 0% in assay [4]. The ID50 (ng min-1 rat-1) in assay [6] was found to be 25.
At Angiotensin II receptor, `CC[C@H](C)[C@H](NC(=O)[C@H](C)N(C)C(=O)[C@H](Cc1c[nH]cn1)NC(=O)[C@@H](NC(=O)[C@H](Cc1ccc(O)cc1)NC(=O)[C@@H](NC(=O)[C@H](CCCN=C(N)N)NC(=O)CNC)C(C)C)[C@@H](C)CC)C(=O)O` (H-[Sar]RVYIH[NMeA]I-OH) came in with a pA2 of 8.4. The molecule further returned an Activity in assay [4] of 0%. In assay [6], the ID50 (ng min-1 rat-1) came to 20.
On the same counts, the results for `CC[C@H](C)[C@H](NC(=O)[C@@H]1CCCN1C(=O)[C@H](Cc1c[nH]cn1)NC(=O)[C@@H]1CCCN1C(=O)[C@H](Cc1ccc(O)cc1)NC(=O)[C@@H](NC(=O)[C@H](CCCN=C(N)N)NC(=O)CNC)C(C)C)C(=O)O` (H-[Sar]RVYPHPI-OH) are 8.7, 0% and 20.
The corresponding values for `CC[C@H](C)[C@H](NC(=O)[C@@H]1CCCN1C(=O)[C@H](Cc1c[nH]cn1)NC(=O)C1(NC(=O)[C@H](Cc2ccc(O)cc2)NC(=O)[C@@H](NC(=O)[C@H](CCCN=C(N)N)NC(=O)CNC)C(C)C)CCCC1)C(=O)O` (H-[Sar]RVY[Ac5c]HPI-OH) are 8.3, 0% and 10.
In the case of `CC[C@H](C)[C@H](NC(=O)[C@@H]1CCCN1C(=O)[C@H](Cc1c[nH]cn1)NC(=O)[C@@H](NC(=O)[C@H](Cc1ccc(O)cc1)NC(=O)C(C)(C)NC(=O)[C@H](CCCN=C(N)N)NC(=O)CNC)[C@@H](C)CC)C(=O)O` (H-[Sar]R[Aib]YIHPI-OH), on Angiotensin II receptor, the pA2 amounted to 7. The Activity amounted to 3% in assay [3] and 0% in assay [4]. In assay [6], this molecule yielded an ID50 (ng min-1 rat-1) of 50.
At Angiotensin II receptor, `CC[C@H](C)[C@H](NC(=O)[C@@H]1CCCN1C(=O)[C@H](Cc1c[nH]cn1)NC(=O)[C@@H](NC(=O)[C@H](Cc1ccc(O)cc1)NC(=O)[C@H](C)N(C)C(=O)[C@H](CCCN=C(N)N)NC(=O)CNC)[C@@H](C)CC)C(=O)O` (H-[Sar]R[NMeA]YIHPI-OH) came in with a pA2 of 8.9. In assay [4], this molecule came in with an Activity of 0%. The molecule further had an ID50 (ng min-1 rat-1) in assay [6] of 25.
`CC[C@@H](C)[C@@H](NC(=O)[C@H](Cc1ccc(O)cc1)NC(=O)[C@H](C)N(C)C(=O)[C@H](CCCN=C(N)N)NC(=O)CNC)C(=O)N[C@@H](Cc1c[nH]cn1)C(=O)N1CCC[C@H]1C(=O)NC(Cc1ccccc1)C(=O)O` (stereo in doubt) yielded a pA2 at Angiotensin II receptor below 6. The Activity in assay [3] was 10%; in assay [4] it was 0%. Also, in assay [6], the ID50 (ng min-1 rat-1) turned out to be 100.
